# Measurements of several laboratories.
# Protocols differ between the studies behind these lines.
SMILES,organism,effect on,method,strain,time,quantity,result
Cc1ccc(Cn2cc(C(=O)N/N=C/c3ccc([N+](=O)[O-])o3)c(=O)c3cc([N+](=O)[O-])ccc32)cc1,Trypanosoma brucei,parasite growth,resazurin,,72 h,EC50,> 4 µM
Cc1cc(C)c(C#N)c(SCC(=O)c2cccc(N)c2)n1,Trypanosoma brucei,parasite growth,resazurin,RHODESIENSE,,EC50,41.4 µM
COc1ccc2c(c1)c(=O)c(C(=O)NN)cn2Cc1ccccc1,Trypanosoma brucei,parasite growth,resazurin,,72 h,EC50,> 4 µM
Cc1cc(C)c(C(N)=O)c(SCC(=O)c2ccc(Cl)cc2Cl)n1,Trypanosoma brucei,parasite growth,resazurin,,,EC50,> 64 µM
Cc1ccc(Cn2cc(C(=O)N/N=C/c3ccc([N+](=O)[O-])o3)c(=O)c3cc(Cl)c(Cl)cc32)cc1,Trypanosoma brucei,parasite growth,resazurin,,72 h,EC50,1.02 µM
N=C(N)c1ccc(OCCCCCOc2ccc(C(=N)N)cc2)cc1,Trypanosoma brucei,parasite growth,SYBR Green,,,EC50,0.016 µM
O=C(N/N=C/c1ccc([N+](=O)[O-])o1)c1cn(Cc2ccccc2)c2ccc([N+](=O)[O-])cc2c1=O,Trypanosoma brucei,parasite growth,resazurin,,72 h,EC50,0.37 µM
CC(C)(C)OC(=O)N[C@@H]1CCN(c2cc(C(=O)NCC(=O)O)ccc2NC(=O)c2cc(Br)c(Br)[nH]2)C1,Enterococcus faecium,microbial growth,broth dilution,ATCC35667,,MIC,> 32 µg/mL
Cc1ccc(Cn2cc(C(=O)NN)c(=O)c3cc(Oc4ccccc4)ccc32)cc1,Trypanosoma brucei,parasite growth,resazurin,,72 h,EC50,0.46 µM
Cc1cc(C)c(C#N)c(SCc2ccccc2)n1,Trypanosoma brucei,parasite growth,resazurin,RHODESIENSE,,EC50,> 64 µM
Cl.N[C@H]1CCN(c2cc(C(=O)NCC(=O)O)ccc2NC(=O)c2cc(Br)c(Br)[nH]2)C1,Enterococcus faecium,microbial growth,broth dilution,ATCC35667,,MIC,> 32 µg/mL
Cc1cc(C)c(C#N)c(SCC(=O)c2ccc(F)cc2)n1,Trypanosoma brucei,parasite growth,resazurin,,,EC50,42.6 µM
Cc1[nH]c(C(=O)Nc2ccc(C(=O)NCC(=O)O)cc2N2CC[C@H](NC(=O)OC(C)(C)C)C2)c(Cl)c1Cl,Enterococcus faecium,microbial growth,broth dilution,ATCC35667,,MIC,> 32 µg/mL
COc1cc(NC(=O)c2ccc(C(F)(F)F)cc2C(F)(F)F)ccc1S(N)(=O)=O,Trypanosoma brucei,parasite growth,MTS,,,IC50,> 100 µM
Cc1cc(C)c(C#N)c(SCC(=O)c2ccc(Cl)cc2)n1,Trypanosoma brucei,parasite growth,resazurin,RHODESIENSE,,EC50,30.2 µM
Cl.O=C(O)CNC(=O)c1ccc(NC(=O)c2cc(Br)c(Br)[nH]2)c(N2CCNCC2)c1,Enterococcus faecium,microbial growth,broth dilution,ATCC35667,,MIC,> 32 µg/mL
